From PubChem BioAssay
This is a sample that favours compounds with a hit; in the whole collection about 4.2% have one here.
GalR3 antag – blocks the human galanin receptor 3. inhibition, % at 3 µM. O60755. HEK293 GalR3-CNG cAMP membrane potential fluorescence; galR3 body fused to GalR1 C-terminus. actives 0.44% (n = 360,000);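 active = inhibition above the screen-wide average plus 3 SD, cut at about 13% in these data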;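 also: forskolin and galanin both at EC90 stimulate the cells; cAMP rise reported by CNG channel membrane potential dye signal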
Target sequence (O60755 1-299 limits assumed): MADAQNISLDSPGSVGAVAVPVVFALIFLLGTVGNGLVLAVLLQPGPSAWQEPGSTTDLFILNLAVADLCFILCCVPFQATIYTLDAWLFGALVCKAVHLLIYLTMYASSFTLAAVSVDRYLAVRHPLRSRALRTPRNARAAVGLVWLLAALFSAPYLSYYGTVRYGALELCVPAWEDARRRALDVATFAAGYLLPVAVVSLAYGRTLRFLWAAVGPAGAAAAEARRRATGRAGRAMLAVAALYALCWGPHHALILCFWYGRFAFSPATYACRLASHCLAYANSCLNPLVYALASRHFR
OX1R antag-1 – blocks the human orexin 1 receptor; AID 485270; OX1R-expressing cells, FRET antagonist read-out; actives 1.8% (n = 330,000); inhibition, % at 6.6 µM; O43613; in the data active = inhibition mostly above about 38%, no sharp cut-off; inactive = mostly below about 40%
Target sequence (O43613 whole entry, looked up): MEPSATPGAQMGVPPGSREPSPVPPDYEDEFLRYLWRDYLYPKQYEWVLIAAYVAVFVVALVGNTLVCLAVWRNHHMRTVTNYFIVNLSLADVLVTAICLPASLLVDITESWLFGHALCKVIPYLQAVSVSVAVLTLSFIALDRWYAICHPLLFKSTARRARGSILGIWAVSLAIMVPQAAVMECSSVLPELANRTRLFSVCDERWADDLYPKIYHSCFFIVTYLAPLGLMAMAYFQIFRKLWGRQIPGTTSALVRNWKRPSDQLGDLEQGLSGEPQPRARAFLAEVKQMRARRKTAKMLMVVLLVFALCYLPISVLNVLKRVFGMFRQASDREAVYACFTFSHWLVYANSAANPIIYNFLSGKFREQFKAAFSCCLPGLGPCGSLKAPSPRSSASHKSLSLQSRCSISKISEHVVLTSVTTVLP
CHO parental Ca – signal in parental CHO cells, OX1R antagonist counter-screen | parental CHO-K1, ATP-induced calcium, Fluo-8 fluorescence | inhibition, % at 5.6 µM | actives 0.63% (n = 330,000) | AID 463079;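 active = inhibition above that plate's mean sample inhibition plus 3 SD, cut at about 26% in these data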
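Material – parental CHO cells · Reagent – ATP stimulus · Compound – single nominal dose of 5.6 µM per compound · Detection – Fluo-8 fluorescence · Read-out basis – percent inhibition of calcium signal · Controls – ATP-challenged DMSO wells low, unchallenged DMSO wells high · Repeats – no replicates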
TAAR1 antagonist – human TAAR1 antagonism; CHO RD-HGA16 TAAR1, Fluo-8 calcium fluorescence, antagonist; inhibition, % at 3 µM; actives 1.5% (n = 360,000);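 active = inhibition above a per-plate cutoff, the mean inhibition of test compounds on that plate plus 3 SD, cut at about 49% in these data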
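System: CHO RD-HGA16 cells bearing hTAAR1. Reagent: EC80 β-phenethylamine stimulus. Schedule: seeding 17-24 h prior, 75-min 37 °C, 30-min RT dye loading. Signal: Fluo-8 intracellular calcium dye fluorescence, real-time kinetic reads. Read-out: % inhibition from peak post-agonist over basal fluorescence ratio. Benchmarks: vehicle wells and EC80 agonist wells. Replicates: n of 1.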
TAAR1 ag – human TAAR1 agonism; activation, % at 3 µM; AID 624467; Q96RJ0; actives 0.99% (n = 360,000); CHO RD-HGA16 TAAR1, Fluo-8 calcium fluorescence; vehicle wells 0%, saturating PEA agonist 100%;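 active = activation above the mean activation of all test compounds in the run plus 3 SD, cut at about 38% in these data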
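Test system: RD-HGA16 (CHO) cells co-expressing Gα16 and hTAAR1; dosing: one-point dosing at 3 µM (nominal); timing: 17-24 h seeding, 75 min 37 °C dye, 30 min RT; signal: kinetic Fluo-8 calcium fluorescence; read-out basis: % activation relative to PEA EC100 response; controls: DMSO and PEA EC100; replicates: n 1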
OX1R antag-2 – blocks the human orexin 1 receptor. O43613. CHO/OX1R cells, Fluo-8 calcium fluorescence, orexin A. inhibition, % at 5 µM. actives 0.43% (n = 330,000);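 active = inhibition above its plate's threshold, mean inhibition of all tested compounds on the plate plus 3 SD, cut at about 37% in these data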
TAAR1 ag confirm – human TAAR1 agonism, confirmed; activation, % at 3 µM; AID 651783; CHO RD-HGA16 TAAR1, Fluo-8 calcium fluorescence; scaled: DMSO 0%, maximal phenethylamine 100%; shares compounds with TAAR1 ag; actives 82% (n = 2,400);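 active = activation above a cutoff set at the run's mean compound activation plus 3 SD, cut at about 39% in these data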
Ga16 nonsel ag – nonselective agonism, TAAR1 counter-screen; shares compounds with TAAR1 ag; CHO-Ga16 parental, Fluo-8 calcium fluorescence; normalized to maximal ATP response, DMSO zero; activation, % at 3 µM; actives 50% (n = 2,400); AID 651787;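 active = activation above the run cutoff, the mean activation over all tested wells plus 3 SD, cut at about 12% in these data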
TAAR1 desens – TAAR1 response desensitization, agonist counter-screen. shares compounds with TAAR1 ag. CHO RD-HGA16 hTAAR1, Fluo-8 calcium, beta-PEA response inhibition. inhibition, % at 3 µM. actives 46% (n = 2,400). AID 651951;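 active = inhibition above the run cutoff, the mean inhibition of all test compounds plus 3 SD, cut at about 49% in these data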;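 also: beta-PEA stimulus applied at its EC80; loss of beta-PEA calcium signal after compound pretreatment read as receptor desensitization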
Ga16 antag count – counter-screen for TAAR1 agonists: nonselective Ga16 antagonists | CHO-Ga16 ATP-induced calcium, Fluo-8 fluorescence | shares compounds with TAAR1 ag | actives 39% (n = 2,400) | inhibition, % at 3 µM | AID 651952;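 active = inhibition above the plate's mean compound inhibition plus 3 SD, computed per plate, cut at about 22% in these data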
Numbers stand for hits; - = inactive; . = no result given.

SMILES	GalR3 antag	OX1R antag-1	CHO parental Ca	TAAR1 antagonist	TAAR1 ag	OX1R antag-2	TAAR1 ag confirm	Ga16 nonsel ag	TAAR1 desens	Ga16 antag count
CC(C)[C@H](NS(=O)(=O)c1ccc(F)cc1F)C(=O)N1CCC[C@H]1C(=O)NCCc1ccccc1Cl	-	.	.	64	49	.	76	-	86	-
CC1CN(C(NC(=O)c2ccccc2)C(Cl)(Cl)Cl)CC(C)O1 (stereo not drawn)	-	.	.	-	46	.	70	-	-	-
CS(=O)(=O)c1cccc(NC(=O)c2ccc(Cl)c(Cl)c2)c1	-	-	-	-	88	-	60	43	-	28
Cc1c(C(=O)NCc2ccc(C(F)(F)F)cc2)sc(=O)n1Cc1cccc(F)c1	-	.	.	100	127	.	114	77	97	71
Cc1cc(C)nc(N2CCC(C(=O)Nc3ccc4c(c3)OCO4)CC2)n1	-	-	-	-	-	-	.	.	.	.
N#Cc1nc(-c2ccco2)oc1N1CCc2ccccc2C1	-	-	-	-	73	-	45	-	-	-
CCN1CCc2nc3sc(C(=O)N4CCc5ccccc5C4)c(N)c3cc2C1	-	-	-	-	80	-	67	-	-	-
COc1ccccc1CNC(=O)c1c(N)n(CCCN2CCOCC2)c2nc3ccccc3nc12	-	.	.	-	-	.	.	.	.	.
C=CC[C@@H](CC(=O)N[C@@H](CO)Cc1ccccc1)C(=O)N[C@@H](COC(=O)[C@@H](CC=C)CC(=O)OC(C)(C)C)Cc1c[nH]c2ccccc12	-	-	-	-	-	-	.	.	.	.
COc1ccc(/C(C)=N/NC(=O)CNC(=O)c2cccs2)cc1	-	-	-	-	-	-	.	.	.	.
CCCCNS(=O)(=O)c1ccc2nc(-c3cccnc3)cc(C(=O)NCCOC)c2c1	-	-	-	-	-	-	.	.	.	.
CCCCc1ccc(NC(=O)C2CCN(S(C)(=O)=O)CC2)cc1	-	-	-	-	57.4	-	-	-	-	-
O=C(NNC(=O)C1C2CCC(C2)C1C(=O)O)c1ccc(Br)o1 (stereo not drawn)	.	-	-	.	.	-	.	.	.	.
NS(=O)(=O)c1ccc(CCNC(=O)CNCCc2ccccc2)cc1	-	-	-	-	71	-	90	-	70	-
CC(C)n1cnc2c(NCc3ccccc3)cc(Cc3ccc(F)cc3)cc21	-	-	-	-	47	-	-	-	-	-
O=C1CC(NCc2ccccc2)C(=O)N1c1ccc(F)cc1 (stereo not drawn)	-	.	.	-	-	.	.	.	.	.
O=C(Nc1nccs1)c1ccc(-c2cccc([N+](=O)[O-])c2)o1	-	-	-	-	-	-	.	.	.	.
CC(=O)O[C@@H]1C[C@@]2(C)[C@@H](CC[C@H]2[C@@H](C)/C=C\CC(C)C)C2=C[C@@H](O)[C@@]3(O)C[C@@H](O)[C@H](O)C[C@]3(CO)[C@]21O	-	.	.	97	116	.	-	16	-	28
Cc1ccc(C)c(C(O)c2ncc(-c3cccc(C(F)(F)F)c3)[nH]2)c1 (stereo not drawn)	-	.	.	66	66	.	58	45	-	33
CC(C)N(Cc1ccccc1)C(=O)COC(=O)c1ccc2ncsc2c1	-	-	-	-	-	-	.	.	.	.
CCn1c(CSc2ncccn2)nnc1SCC(=O)N1CCc2ccccc21	-	-	-	-	-	-	.	.	.	.
Cc1cc(=O)[nH]c(SCC(=O)N2CCc3ccccc3C2)n1	-	-	-	56.2	77.1	-	77.3	-	-	-
CCSc1nc2c(c(=O)n1Cc1ccccc1)SC(C)C2 (stereo not drawn)	-	-	-	-	-	-	.	.	.	.
CC(C)c1ccc2nc3sc(C(=O)N4CCc5ccccc5C4)c(N)c3cc2c1	-	-	-	-	83	-	88	31	63	40
C/C(=N\NC(=O)Cc1ccc(Cl)cc1)c1ccc(F)cc1	-	-	-	-	-	-	.	.	.	.
SMILES	GalR3 antag	OX1R antag-1	CHO parental Ca	TAAR1 antagonist	TAAR1 ag	OX1R antag-2	TAAR1 ag confirm	Ga16 nonsel ag	TAAR1 desens	Ga16 antag count
Cc1cccc(C(=O)NNC(=O)c2n[nH]c(=O)c3ccccc23)c1C	-	-	-	-	-	-	.	.	.	.
Cc1cc(C(=O)CSc2nnnn2-c2ccccc2)c(C)n1CCc1ccccc1	-	-	-	-	58	-	99	-	83	-
O=C(C(Cc1ccccc1)N1C(=O)c2ccccc2C1=O)N1CCc2ccccc21 (stereo not drawn)	-	-	-	-	-	-	.	.	.	.
COc1ccc(S(=O)(=O)N(CC(=O)NCc2ccncc2)c2ccc(C)cc2)cc1OC	-	-	-	-	-	-	.	.	.	.
O=C(Nc1cccnc1)c1cc(Br)c(Br)s1	-	-	-	-	91	-	75	59	50	23
CCCOc1cc(NCc2ccccc2)c2ncn(C(C)C)c2c1	-	-	-	-	61	-	41	18	-	-
CC1CCN(C(=O)C2CCN(S(=O)(=O)c3cccc4nsnc34)CC2)CC1	-	-	-	-	-	-	.	.	.	.
CN1CCN(/N=C/c2ccc(N(c3ccccc3)c3ccccc3)cc2)CC1	-	-	-	50	73	-	72	28	56	35
Cc1ccc(NC(=O)CN(C)C(=O)c2nn(C)c(=O)c3ccccc23)cc1	-	-	-	-	-	-	.	.	.	.
Cc1cccc(C(=O)NC(=S)NNC(=O)COc2c(C)cccc2C)c1	-	-	-	90	126	-	143	119	96	63
CC(C)c1ccc(/C=N/NC(=O)c2nnn(-c3nonc3N)c2CN2CCOCC2)cc1	-	-	-	-	61	-	90	54	-	-
COc1ccccc1-c1noc(-c2ccccc2C(=O)Nc2ccccc2)n1	-	-	-	-	-	-	.	.	.	.
COc1ccc(Cl)cc1NC(=O)Nc1cc(C)on1	-	-	-	-	-	-	.	.	.	.
COC(=O)C1=C(C)N(Cc2cccc(C(F)(F)F)c2)C(=NCC2CC2)NC1c1cccc(C(F)(F)F)c1 (stereo not drawn)	-	.	.	56	50	.	53	26	54	44
COCCn1nnnc1CN(CCc1ccccc1)Cc1cc2cc(OC)ccc2[nH]c1=O	-	-	-	-	83	-	79	-	-	-
O=C(CNCc1ccccc1Cl)Nc1ccccc1N1CCCCC1	-	-	-	-	-	-	.	.	.	.
CS(=O)(=O)Nc1cccc(C2=NN(C(=O)c3ccco3)C(c3ccco3)C2)c1 (stereo not drawn)	-	-	-	-	-	-	.	.	.	.
